Assay results published in ChEMBL document CHEMBL1154048, “Design, synthesis and pharmacological evaluation of new 1-[3-(4-arylpiperazin-1-yl)-2-hydroxy-propyl]-3,3-diphenylpyrrolidin-2-one derivatives with antiarrhythmic, antihypertensive, and alpha-adrenolytic activity” (Eur J Med Chem, 2009).

Target: T1, Adrenergic receptor alpha-1 (Rattus norvegicus, UniProt P15823+P23944+P43140)
T1 sequence (P15823 whole entry): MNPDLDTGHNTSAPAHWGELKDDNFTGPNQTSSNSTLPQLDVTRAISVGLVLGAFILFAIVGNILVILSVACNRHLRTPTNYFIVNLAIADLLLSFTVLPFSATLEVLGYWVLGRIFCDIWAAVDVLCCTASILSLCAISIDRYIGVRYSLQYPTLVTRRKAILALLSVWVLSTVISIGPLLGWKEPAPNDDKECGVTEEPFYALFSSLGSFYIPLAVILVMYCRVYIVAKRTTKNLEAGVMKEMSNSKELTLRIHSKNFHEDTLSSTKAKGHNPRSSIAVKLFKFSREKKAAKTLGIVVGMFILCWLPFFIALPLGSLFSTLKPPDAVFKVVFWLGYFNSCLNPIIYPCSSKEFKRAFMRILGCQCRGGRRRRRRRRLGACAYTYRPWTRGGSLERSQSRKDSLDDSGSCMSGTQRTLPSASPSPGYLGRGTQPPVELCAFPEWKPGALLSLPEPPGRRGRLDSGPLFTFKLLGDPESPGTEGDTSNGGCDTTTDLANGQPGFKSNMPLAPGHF
T1 sequence (P23944 whole entry): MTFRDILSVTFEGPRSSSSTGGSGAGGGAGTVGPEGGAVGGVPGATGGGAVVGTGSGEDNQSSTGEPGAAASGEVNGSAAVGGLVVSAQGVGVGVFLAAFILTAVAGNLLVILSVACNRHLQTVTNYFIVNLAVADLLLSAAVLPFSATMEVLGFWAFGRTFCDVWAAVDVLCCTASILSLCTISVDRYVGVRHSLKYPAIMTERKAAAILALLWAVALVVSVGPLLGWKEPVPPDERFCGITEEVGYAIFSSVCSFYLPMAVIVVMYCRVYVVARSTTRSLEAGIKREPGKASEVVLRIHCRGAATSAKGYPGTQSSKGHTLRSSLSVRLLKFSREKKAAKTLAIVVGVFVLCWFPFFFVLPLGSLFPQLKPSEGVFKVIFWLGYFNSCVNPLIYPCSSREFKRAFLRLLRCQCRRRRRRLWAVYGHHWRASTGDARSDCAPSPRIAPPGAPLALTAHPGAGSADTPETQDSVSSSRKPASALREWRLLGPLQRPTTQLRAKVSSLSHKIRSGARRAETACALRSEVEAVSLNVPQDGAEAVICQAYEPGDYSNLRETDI
T1 sequence (P43140 whole entry): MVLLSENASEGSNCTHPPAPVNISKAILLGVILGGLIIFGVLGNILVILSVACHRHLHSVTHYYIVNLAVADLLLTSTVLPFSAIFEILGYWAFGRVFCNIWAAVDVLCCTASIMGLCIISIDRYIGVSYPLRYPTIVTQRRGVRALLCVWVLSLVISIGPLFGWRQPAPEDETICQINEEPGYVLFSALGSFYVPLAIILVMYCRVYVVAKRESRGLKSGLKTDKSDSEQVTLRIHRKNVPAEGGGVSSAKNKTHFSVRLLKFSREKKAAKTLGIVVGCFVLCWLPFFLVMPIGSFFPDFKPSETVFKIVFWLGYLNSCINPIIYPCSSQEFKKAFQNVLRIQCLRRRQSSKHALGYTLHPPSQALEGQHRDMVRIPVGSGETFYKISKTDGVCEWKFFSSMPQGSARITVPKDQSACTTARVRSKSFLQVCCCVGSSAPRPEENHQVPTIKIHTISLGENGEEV
Assay: Displacement of [3H]prazosin from alpha1 adrenergic receptor in rat cerebral cortex by liquid scintillation counting
Format: tissue-based
In short: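 Rat cerebral cortex was homogenized in ice-cold 50 mM Tris–HCl pH 7.6, centrifuged 20 000 × g for 20 min at 0–4 °C, and washed once more. Membranes were incubated with [3H]prazosin 0.2 nM and seven to eight compound concentrations (10^-11–10^-4 M), with phentolamine defining nonspecific binding. Bound ligand was filtered on glass fiber and counted by liquid scintillation. Runs were in duplicate, and Ki was calculated by Cheng–Prusoff.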

| Compound | pKi |
| --- | --- |
| Cc1ccccc1N1CCN(CC(O)CN2CCC(c3ccccc3)(c3ccccc3)C2=O)CC1.Cl.Cl (stereo unspecified) | 6.69 |
| Cl.Cl.O=C1N(CC(O)CN2CCN(c3ccccc3C(F)(F)F)CC2)CCC1(c1ccccc1)c1ccccc1 (stereo unspecified) | 5.89 |
| CCOc1ccccc1N1CCN(CC(O)CN2CCC(c3ccccc3)(c3ccccc3)C2=O)CC1.Cl.Cl (stereo unspecified) | 7.28 |
| COc1ccccc1N1CCN(CC(O)CN2CCC(c3ccccc3)(c3ccccc3)C2=O)CC1.Cl.Cl (stereo unspecified) | 6.8 |
| Cl.Cl.O=C1N(CC(O)CN2CCN(c3ccccc3)CC2)CCC1(c1ccccc1)c1ccccc1 (stereo unspecified) | 6.74 |
| COc1ccc(N2CCN(CC(O)CN3CCC(c4ccccc4)(c4ccccc4)C3=O)CC2)cc1.Cl.Cl (stereo unspecified) | 5.36 |
